Test [1] has as its target T1, 5-hydroxytryptamine receptor 1B (Rattus norvegicus, UniProt P28564). Kind of test: (§1) Inhibitory activity against 5-hydroxytryptamine 1B receptor of rat striatal membrane homogenate using [3H]5-HT as the radioligand.
In test [2] the target is T2, 5-hydroxytryptamine receptor 1A (Rattus norvegicus, UniProt P19327).
T2 sequence (P19327 whole entry): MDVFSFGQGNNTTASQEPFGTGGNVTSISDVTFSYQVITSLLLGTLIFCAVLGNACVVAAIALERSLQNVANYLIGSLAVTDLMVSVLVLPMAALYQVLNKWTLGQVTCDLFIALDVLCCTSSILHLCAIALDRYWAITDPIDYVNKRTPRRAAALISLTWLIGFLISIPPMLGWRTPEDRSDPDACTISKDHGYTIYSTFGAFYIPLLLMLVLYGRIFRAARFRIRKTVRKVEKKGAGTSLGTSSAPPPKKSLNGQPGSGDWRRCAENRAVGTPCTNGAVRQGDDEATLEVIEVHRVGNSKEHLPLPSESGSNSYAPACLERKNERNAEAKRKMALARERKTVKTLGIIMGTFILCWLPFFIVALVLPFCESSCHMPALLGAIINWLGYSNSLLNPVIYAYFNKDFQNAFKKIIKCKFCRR
Kind of test: (§2) Inhibitory activity against 5-hydroxytryptamine 1A receptor of rat hippocampal tissue using [3H]OH-DPAT as radioligand.

Another test deals with Adrenergic receptor beta (Rattus norvegicus, UniProt P18090+P10608+P26255). Kind of test: Inhibitory activity against beta adrenergic receptor of rat frontal cortex homogenate using (1.0 nM) [3H]- dihydroalprenolol. In kind it is tissue-based.
Test [3] addresses T2, 5-hydroxytryptamine receptor 1A. Described as §2. Type of test: tissue-based, Hippocampus. An outline of the steps: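 Rat hippocampal membranes (4 mg wet weight), washed and preincubated 15 min at 37 °C, in 50 mM Tris HCl with 0.5 mM Na₂EDTA, 10 mM MgSO₄, 10 μM pargyline and 0.1% ascorbate. 0.1 nM [³H]8-OH-DPAT, 1 μM 8-OH-DPAT for nonspecific binding. Eleven competitor concentrations, at least triplicate. Incubated 30 min at 37 °C, then filtered over glass fiber. Ki reported.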

The target in test [4] is T1, 5-hydroxytryptamine receptor 1B. The description is as §1. In short, it runs like this:
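Competition binding on washed rat striatal membrane homogenate (8 mg) with 2.0 nM [³H]5-HT. 10⁻⁷ M 8-OH-DPAT and mesulergine block 5-HT1A and 5-HT1C sites; 10⁻⁶ M 5-HT defines nonspecific binding. Buffer: 50 mM Tris HCl, EDTA, MgSO₄, 10 μM pargyline, 0.1% ascorbate. Eleven concentrations, at least triplicate. 37 °C for 30 min, then glass-fiber filtration. Ki given.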
The source holds these as a separate data set.

A value given as a limit tells only on which side of the number the result lay.

The term Ki denotes a dissociation constant, usually derived from enzyme kinetics or from competition with a known ligand. A higher Ki goes with lower affinity.

T1 sequence (P28564 whole entry): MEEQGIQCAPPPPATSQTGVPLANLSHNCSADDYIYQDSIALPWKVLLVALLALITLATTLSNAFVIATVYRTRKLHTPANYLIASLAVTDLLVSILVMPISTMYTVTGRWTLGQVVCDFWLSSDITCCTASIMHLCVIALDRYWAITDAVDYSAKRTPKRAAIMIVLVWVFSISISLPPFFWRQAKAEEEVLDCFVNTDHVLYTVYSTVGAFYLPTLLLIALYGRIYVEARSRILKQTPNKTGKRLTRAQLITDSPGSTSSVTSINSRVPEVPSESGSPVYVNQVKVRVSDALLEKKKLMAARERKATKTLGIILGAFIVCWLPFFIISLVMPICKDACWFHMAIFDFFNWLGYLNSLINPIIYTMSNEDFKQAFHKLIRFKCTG

`CN(C)CCCOc1ccccc1`: the Ki in test [1] was more than 10000 nM; in test [2], 4850 nM.

As for `CN(C)CCCCOc1cccc2ccccc12`, the Ki worked out at 1000 nM in test [1] and 400 nM in test [2].

Take `CN(C)CCCOc1cccc2ccccc12`: the Ki came out at 1000 nM in test [1], 345 nM in test [2] and 2400 nM at Adrenergic receptor beta.

`CNCCCOc1ccccc1`: the figures for the Ki in test [1] and in test [2] were 3100 nM and 3300 nM, respectively.

As for `CCCCN(CC)CCOc1cccc2ccccc12`, the inhibition constant Ki in test [1] came to 1100 nM; in test [2], 39 nM; on Adrenergic receptor beta, 5000 nM.

For the compound `CN(C)CCOc1cccc2ccccc12`, the inhibition constant Ki in test [1] is 1500 nM; in test [2] it was 80 nM; on Adrenergic receptor beta, 4500 nM.

`CN(C)CCCNc1ccccc1`: the values for the inhibition constant Ki in test [1] and in test [2] were more than 10000 nM and more than 25000 nM, respectively.

On to `CN(CCOc1cccc2ccccc12)Cc1ccccc1`, for which the inhibitory constant (Ki) in test [2] stood at 95 nM.

With `CCCN(C)CCOc1cccc2ccccc12`, the results for the Ki (in test [1]; in test [2]; on Adrenergic receptor beta) were 1800 nM, 45 nM and 5300 nM, respectively.

For the compound `COc1ccccc1OCCCN(C)C`, the inhibition constant (Ki) in test [1] was more than 10000 nM; in test [2], 3000 nM.

Regarding `CCCCN(CC)CCC(=O)c1cccc2ccccc12`, the affinity in test [3] corresponds to a Ki of 3530 nM.

Take `CN(C)Cc1cccc2ccccc12`: the Ki in test [3] is 3420 nM.

As for `CCCN(CCC)CCCOc1ccccc1`, the values for the Ki in test [1] and in test [2] were more than 10000 nM and 2750 nM, respectively.

Regarding `CCCCN(CC)CCCc1cccc2ccccc12`, in test [3], the affinity corresponds to a Ki of 300 nM.

`CCCCN(CCCC)CCCOc1cccc2ccccc12`: the results for the Ki (in test [1]; in test [2]; at Adrenergic receptor beta) were 5650 nM, 225 nM and 8300 nM, respectively.

Regarding `CN(C)CCCOc1ccccc1O`, the Ki in test [1] was more than 10000 nM; in test [2] it was 4900 nM.

For `CCCCN(CCCC)CCOc1cccc2ccccc12`, the Ki in test [1] is 9000 nM; in test [2], 150 nM; at Adrenergic receptor beta, more than 10000 nM.

As for `NCCOc1cccc2ccccc12`, the inhibition constant Ki in test [2] turned out to be 60 nM.

Take `CCCN(CCC)CCCOc1cccc2ccccc12`: the Ki in test [1] was found to be 6100 nM; in test [2], 450 nM.

For `CCCN(CCC)CC(O)COc1cccc2ccccc12` (centres undefined), the figures for the inhibition constant (Ki) in test [3] and in test [4] were 1320 nM and 8000 nM, respectively.

In test [3], `CCCCN(CC)CCCC1CCCc2ccccc21` (centres undefined) returned a Ki of 540 nM.

As to `CN(C)CCCCc1ccccc1`, the figures for the Ki in test [3] and in test [4] were 5000 nM and more than 10000 nM, respectively.

For the origin of these results see ChEMBL document CHEMBL1124632 (J Med Chem, 1989).
